Experimental data published in publication PMC10782576 (ACS infectious diseases, 2019).
“Also recorded” adds a separate entry of the source. Like-named read-outs stand apart in the source and are kept apart here.

Legend:
[1] = tested on: Trichomonas vaginalis; experiment: imaging-based T. vaginalis viability assay; format: cell-based; settings: for EC50: Trichomonas vaginalis; for effect of oxygen level on antitrichomonal activity: aerobic, microaerophilic and anaerobic atmospheres compared; for extent of elimination of trichomonads: strict anaerobic atmosphere; for EC50 T. vaginalis: imaging assay, 17 h incubation, microaerophilic unless specified
[2] = tested on: Ect1/E6E7 normal-type human ectocervical cells; experiment: mammalian cell cytotoxicity counter screen, Ect1/E6E7; format: cell-based; settings: for Selectivity Index SIEct1: (EC50 for Ect1 cells)/(EC50 for T. vaginalis); for EC50: read-out: EC50 Ect1 Normal Cervical, Ect1/E6E7 cytotoxicity
[3] = tested on: Lactobacillus acidophilus; experiment: Lactobacillus acidophilus viability assay; format: cell-based; settings: for effect on growth and viability of L. acidophilus: anaerobic conditions, at the concentrations tested (Figure 8); for EC50: read-out: EC50 L. acidophilus, anaerobic, 18 h
In short: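 Bacteria from MRS agar colonies were suspended in MRS broth, vortexed and dispensed into 96-well plates. Test compound was added in DMSO (0.5% final). Baseline OD 600 nm was read, then plates were incubated 18 h at 37 °C under anaerobic conditions (GasPak EZ Anaerobe sachets). OD 600 nm was read again to determine change from baseline.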

[4] = tested on: NIH/3T3 mouse fibroblast cells; experiment: mammalian cell cytotoxicity counter screen, NIH/3T3; format: cell-based; settings: read-out: EC50 3T3 Mouse Fibroblast; NIH/3T3 cytotoxicity
In short: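 NIH/3T3 mouse fibroblasts were maintained in DMEM with 5% FetalClone III. Viability was read by MTT or by a Calcein AM/Hoechst 33342 live-cell-area imaging assay. For imaging, a DMSO stock (40 μM Calcein AM, 160 μM Hoechst) was diluted 1:5 in PBS and added. After 30 min, Hoechst-stained nuclei were imaged and cells were scored live or dead by green fluorescence.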

[5] = tested on: T. vaginalis infection; settings: after a single course of treatment; cited from earlier work
[6] = 17 h, read-out: EC50 T. vaginalis

| Compound | effect of oxygen level on antitrichomonal activity [1] | EC50 [3] [µM] | EC50 [2] [µM] | EC50 [4] [µM] | other results |
| --- | --- | --- | --- | --- | --- |
| COC1=CC(=O)c2c(O)c3c(c(O)c2C1=O)CC(C)(O)OC3 (stereo not drawn) [compound 1, fusarubin] | decreased as oxygen was introduced |  |  |  | EC50 [1, 6]: 2.5 µM; extent of elimination of trichomonads [1]: partial elimination; Selectivity Index SIEct1 [2]: 30 |
| COC1=CC(=O)c2c(O)c(C)c(CC(C)=O)c(O)c2C1=O [compound 2, javanicin] |  |  |  |  | EC50 [1, 6]: 1.3 µM; Selectivity Index SIEct1 [2]: 3.1 |
| COC1=CC(=O)c2c(O)ccc(O)c2C1=O [compound 9, 2-Methoxynaphthazarin] | decreased as oxygen was introduced |  |  |  | extent of elimination of trichomonads [1]: complete elimination |
| O=C1C(O)=C([C@H]2CC[C@H](c3ccc(Cl)cc3)CC2)C(=O)c2ccccc21 [compound 37, atovaquone, reference compound] |  |  |  |  | Selectivity Index SIEct1 [2]: < 0.1 |
| COC(=O)[C@@]12Oc3cc4c(c(O)c3C(=O)C1=C(O)CC[C@@H]2O)[C@@H]1C=C[C@@]2(C4)C(=O)c3cc(C)cc(O)c3C(O)=C2C1=O [compound 46, xanthoquinodin A1] | maintained consistent potency |  |  |  | EC50 ([1]; read-out: average EC50 against T. vaginalis): 3 µM; effect on growth and viability of L. acidophilus [3]: near equipotent activity against T. vaginalis and L. acidophilus; also recorded: significant inhibition; Selectivity Index SIEct1 [2]: ~ 20 |
| C/C=C/[C@@H]1C=C[C@@H]2C[C@H](C)CC[C@H]2[C@]1(C)/C(O)=C1/C(=O)[C@@H](CO)N(C)C1=O [compound 49, 5’-epiequisetin] |  |  |  |  | EC50 T. vaginalis [1]: Inactive |
| C/C=C/[C@@H]1C=C[C@@H]2C[C@H](C)CC[C@H]2[C@]1(C)/C(O)=C1/C(=O)N[C@@H](CO)C1=O [compound 50, trichosetin] |  | > 50 | 34 | 30 |  |
| CC1=C[C@H]2C[C@@H](C)CC[C@@H]2[C@@](C)(/C(O)=C2\C(=O)[C@H](CO)N(C)C2=O)[C@H]1/C=C/C=C/C[C@@H](C)O [compound 52, 5’-epipyrrolocin A] |  |  |  |  | EC50 T. vaginalis [1]: Inactive |
| C/C=C/C=C/C1C(C)=CC2CC(C)CCC2C1(C)/C(O)=C1\C(=O)NC(CO)C1=O (stereo not drawn) [compound 53, beauversetin] | no statistically significant change in EC50 value | > 50 | 35 | 35 | effect on growth and viability of L. acidophilus [3]: no effect |
| C/C=C/C=C/[C@H]1C(C)=C[C@H]2C[C@@H](C)CC[C@@H]2[C@@]1(C)/C(O)=C1/C(=O)N[C@@H](CO)C1=O [compound 54, 5’-epibeauversetin] |  |  |  |  | EC50 T. vaginalis [1]: Inactive |
| C/C=C/C=C/[C@H]1C(C)=C[C@H]2C[C@@H](C)CC[C@@H]2[C@@]1(C)/C(O)=C1\C(=O)[C@H](CO)N(C)C1=O [compound 56, 5’-epiphomasetin] |  |  |  |  | EC50 T. vaginalis [1]: Inactive |
| Cc1ncc([N+](=O)[O-])n1CCO [metronidazole, reference compound] | maintained consistent potency |  |  |  | effect on growth and viability of L. acidophilus [3]: no inhibition; patients cleared of the infection [5]: > 90% |
| CCS(=O)(=O)CCn1c([N+](=O)[O-])cnc1C [tinidazole] |  |  |  |  | patients cleared of the infection [5]: > 90% |
| equisetin [compound 48] |  | > 50 | 35 | 100 | toxicity to / inhibition of L. acidophilus ([3]; at concentrations up to 50 μM): non-toxic |
| phomasetin [compound 55] |  | > 50 | 7 | 10 |  |
| pyrrolocin A [compound 51] |  | > 50 | 10 | 6 |  |
